Source: ChEMBL document CHEMBL1133018, “Deltorphin II analogues with 6-hydroxy-2-aminotetralin-2-carboxylic acid in position 1” (J Med Chem, 2000)
*1 amine or outer side, *2 acyl side, *3 side chain or, on linkers, in order; H or OH if unused. Where a SMILES comes first, the peptide text is derived from it. [ ]: non-standard residue; d: D form. X1 = O=C([C@@]1(N[*:1])CCc2cc(O)ccc2C1)[*:2]; X2 = O=C([C@]1(N[*:1])CCc2cc(O)ccc2C1)[*:2]

Legend:
[1] = target: Delta-type opioid receptor (Rattus norvegicus) (UniProt P33533)
[2] = target: T1, Delta-type opioid receptor (Rattus norvegicus, UniProt P33533); assay: Binding affinities against Opioid receptor delta 1 of rat brain using [3H]p-Cl-Phe4-DPDPE as radioligand.
How it was run: (§1)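 Wistar rat brain (minus cerebellum) membranes, 300-500 µg protein, 50 mM Tris-HCl pH 7.4. Displacement of [3H]pClPhe4-DPDPE (0.8 nM, 25 °C, 90 min) or [3H]Ile5,6-deltorphin II (0.5 nM, 35 °C, 45 min). Filtration, scintillation counting. Nonspecific binding defined with 10 µM naloxone. Ki as mean ± SEM of 3-5 runs in duplicate; Hill slopes also fitted.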

[3] = target: T1, Delta-type opioid receptor; assay: Binding affinities against delta 2 opioid receptor of rat brain using [3H]Ile5,6-deltorphin II as radioligand.
How it was run: as §1

[4] = target: Mu-type opioid receptor (Cavia porcellus, UniProt P97266); assay: inhibitory concentration for inhibition of electrically induced smooth muscle contractions of GPI (guinea pig ileum) myenteric-plexus-longitudinal muscle strips.; assay type: functional, tissue-based
How it was run: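 Longitudinal muscle-myenteric plexus strips from ileum of male guinea pigs (400-600 g), electrically stimulated under standard conditions. IC50 taken as 50% inhibition of twitch, mean ± SEM of 4-6 measurements. Where no IC50 was reached, % inhibition is given at 10^-6 or 10^-5 M (n = 4).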

[5] = target: Mu-type opioid receptor (Rattus norvegicus) (UniProt P33535)
[6] = target: Delta-type opioid receptor (Rattus norvegicus) (UniProt P33533); remark: listed apart in the source
[7] = organism: Rattus norvegicus; assay: Stimulation of [35S]GTP-gamma-S, binding at the concentration of 1 uM.; assay type: functional
How it was run: (§2)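 Rat frontal cortex crude membranes, 10 µg protein, in 50 mM Tris-HCl with 1 mM EGTA, 3 mM MgCl2, 100 mM NaCl. Incubated with 30 µM GDP and 0.05 nM [35S]GTPγS, 1 h at 30 °C. Nonspecific binding taken with 10 µM unlabeled GTPγS. Filtered and counted. Stimulation expressed as % of specific binding, mean ± SEM of three triplicate experiments.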

[8] = organism: Rattus norvegicus; assay: Stimulation of [35S]GTP-gamma-S, binding at the concentration of 0.1 uM.; assay type: functional
How it was run: as §2

[9] = target: Delta-type opioid receptor (Rattus norvegicus) (UniProt P33533); remark: listed apart in the source
[10] = target: Mu-type opioid receptor (Rattus norvegicus) (UniProt P33535); remark: listed apart in the source

T1 sequence (P33533 whole entry): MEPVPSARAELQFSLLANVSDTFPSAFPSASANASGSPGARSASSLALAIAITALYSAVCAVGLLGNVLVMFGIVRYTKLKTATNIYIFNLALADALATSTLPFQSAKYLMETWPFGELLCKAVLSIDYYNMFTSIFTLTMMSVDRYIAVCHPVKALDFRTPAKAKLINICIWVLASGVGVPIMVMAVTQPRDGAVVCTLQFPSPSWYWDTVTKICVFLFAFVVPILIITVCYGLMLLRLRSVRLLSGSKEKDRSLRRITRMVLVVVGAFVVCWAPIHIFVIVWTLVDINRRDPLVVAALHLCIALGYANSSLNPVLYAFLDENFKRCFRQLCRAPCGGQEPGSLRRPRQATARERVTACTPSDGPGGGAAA
Delta-type opioid receptor (Rattus norvegicus), sequence (P33533 whole entry): as above
Mu-type opioid receptor (Rattus norvegicus), sequence (P33535 whole entry, looked up): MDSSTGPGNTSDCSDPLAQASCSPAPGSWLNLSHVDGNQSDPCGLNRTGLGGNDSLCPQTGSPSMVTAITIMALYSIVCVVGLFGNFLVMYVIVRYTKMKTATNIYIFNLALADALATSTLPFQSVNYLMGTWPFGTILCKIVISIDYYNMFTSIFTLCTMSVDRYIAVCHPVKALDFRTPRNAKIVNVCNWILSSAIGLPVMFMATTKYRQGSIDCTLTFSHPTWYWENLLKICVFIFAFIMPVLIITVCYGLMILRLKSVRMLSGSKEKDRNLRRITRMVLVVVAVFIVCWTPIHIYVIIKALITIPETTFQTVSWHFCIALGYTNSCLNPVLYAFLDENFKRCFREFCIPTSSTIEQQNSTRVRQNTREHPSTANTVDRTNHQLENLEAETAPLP
Mu-type opioid receptor, sequence (P97266 whole entry): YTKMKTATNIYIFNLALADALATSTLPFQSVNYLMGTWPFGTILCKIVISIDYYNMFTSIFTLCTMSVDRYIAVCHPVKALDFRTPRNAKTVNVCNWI

| SMILES | Hill coefficient [1] | Ki [2] | Ki [3] | IC50 [4] | Hill coefficient [5] | Hill coefficient [6] | Stimulation [7] | Stimulation [8] | Hill coefficient [9] | Hill coefficient [10] |
| --- | --- | --- | --- | --- | --- | --- | --- | --- | --- | --- |
| CC[C@H](C)[C@H](NC(=O)[C@H](CCC(=O)O)NC(=O)[C@H](Cc1ccccc1)NC(=O)[C@H](C)NC(=O)[C@]1(N)CCc2cc(O)ccc2C1)C(=O)N[C@H](C(=O)NCC(N)=O)[C@@H](C)CC (H-[X2]AFEIIG-NH2) | -0.42 | 0.94 nM | 1 nM | > 10 µM | -1.09 | -0.5 | 136.9% | – | – | – |
| CC[C@H](C)[C@H](NC(=O)[C@H](CCC(=O)O)NC(=O)[C@H](Cc1ccccc1)NC(=O)[C@H](C)NC(=O)[C@@]1(N)CCc2cc(O)ccc2C1)C(=O)N[C@H](C(=O)NCC(N)=O)[C@@H](C)CC (H-[X1]AFEIIG-NH2) | – | 0.16 nM | 0.34 nM | 5.13 µM | – | -0.69 | – | 155% | -0.34 | -1.01 |
